Tests used:
[1] = molecular target: Isocitrate dehydrogenase [NADP] cytoplasmic (Homo sapiens, UniProt O75874, R132H); test: (§1) Inhibition of recombinant human C-terminal His8-tagged IDH1 R132H mutant expressed in Escherichia coli BL21 assessed as reduction in NADPH consumption using alpha-ketoglutarate as substrate preincubated for 60 mins followed by substrate addition measured for 60 mins in presence of NADPH by diaphorase/resazurin-based assay
[2] = molecular target: T1, Isocitrate dehydrogenase [NADP] cytoplasmic (Homo sapiens, UniProt O75874, R132C); test: as §1, with “R132C” for “R132H”, “addition and” for “addition”, “diaphorase/resazurin-based fluorescence” for “diaphorase/resazurin-based”
[3] = Drug uptake in brain of athymic BALB/c nude mouse xenografted with human HT1080 cells at 50 mg/kg, po administered as a single dose via gavage measured upto 24 hrs post dosing by LC-MS/MS analysis; format: ADME, organism-based; settings: in vivo
Method in brief: (§2)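 Female athymic nude mice carrying subcutaneous right-flank HT1080 xenografts (5 × 10^6 cells in PBS/Matrigel 1:1). Compound given by oral gavage as a suspension in 0.5% MC + 0.5% Tween 80 in water, 10 ml/kg. Blood taken by orbital sinus bleed; brain and tumour collected at 2, 6, 12 and 24 h, homogenized in PBS. Samples acetonitrile-precipitated with dexamethasone internal standard and measured by LC/MS/MS.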

[4] = Drug uptake in plasma of athymic BALB/c nude mouse xenografted with human HT1080 cells at 50 mg/kg, po administered as a single dose via gavage measured upto 24 hrs post dosing by LC-MS/MS analysis; format: ADME, organism-based; settings: in vivo; method in brief: as §2
[5] = Clearance in ICR mouse at 1 mg/kg, iv measured upto 24 hrs by LCMS analysis; format: ADME, organism-based; settings: in vivo
Method in brief: (§3)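 Male ICR mice (6-8 weeks, 20-25 g), nine animals, dosed 1 mg/kg by slow intravenous injection or 5 mg/kg orally. Blood sampled into EDTA at 5 min (iv only), 15 min, 30 min, 1, 2, 4, 8 and 24 h. Plasma stored at -20 °C, prepared by acetonitrile protein precipitation with dexamethasone internal standard, and analysed for parent compound. Values are means of three replicates.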

[6] = Volume of distribution at steady state in ICR mouse at 1 mg/kg, iv measured upto 24 hrs by LCMS analysis; format: ADME, organism-based; settings: in vivo, read-out: Vdss; method in brief: as §3
[7] = Oral bioavailability in ICR mouse at 5 mg/kg measured upto 24 hrs by LCMS analysis; format: ADME, organism-based; settings: in vivo; method in brief: as §3
[8] = Half life in ICR mouse at 5 mg/kg, po measured upto 24 hrs by LCMS analysis; format: ADME, organism-based; settings: in vivo; method in brief: as §3
[9] = Drug uptake in tumor of athymic BALB/c nude mouse xenografted with human HT1080 cells at 50 mg/kg, po administered as a single dose via gavage measured upto 24 hrs post dosing by LC-MS/MS analysis; format: ADME, organism-based, Neoplasm; settings: in vivo; method in brief: as §2
[10] = AUC in ICR mouse at 1 mg/kg, iv measured upto 24 hrs by LCMS analysis; format: ADME, organism-based; parameters: time < 24 hr, dose 1 mg/kg, route intravenous; settings: in vivo; method in brief: as §3
[11] = Half life in ICR mouse at 1 mg/kg, iv measured upto 24 hrs by LCMS analysis; format: ADME, organism-based; settings: in vivo; method in brief: as §3
[12] = Cmax in ICR mouse at 5 mg/kg, po measured upto 24 hrs by LCMS analysis; format: ADME, organism-based; parameters: dose 5 mg/kg, route oral; settings: in vivo; method in brief: as §3
[13] = AUC in ICR mouse at 5 mg/kg, po measured upto 24 hrs by LCMS analysis; format: ADME, organism-based; parameters: dose 5 mg/kg, time < 24 hr, route oral; settings: in vivo; method in brief: as §3
[14] = molecular target: T1, Isocitrate dehydrogenase [NADP] cytoplasmic; test: Inhibition of IDH1 R132C mutant in human HT1080 cells assessed as reduction in 2-HG production incubated with compound for 48 hrs by D2HG assay kit based fluorescence assay; format: cell-based
[15] = molecular target: Isocitrate dehydrogenase [NADP] cytoplasmic (Homo sapiens, UniProt O75874); test: Inhibition of wild type recombinant human C-terminal His8-tagged IDH1 expressed in Escherichia coli BL21 assessed as reduction in NADP consumption using DL-isocitrate as substrate preincubated for 60 mins followed by substrate addition and measured for 60 mins in presence of NADP by diaphorase/resazurin-based fluorescence assay
Sequence of Isocitrate dehydrogenase [NADP] cytoplasmic (Homo sapiens, UniProt O75874) (O75874 whole entry): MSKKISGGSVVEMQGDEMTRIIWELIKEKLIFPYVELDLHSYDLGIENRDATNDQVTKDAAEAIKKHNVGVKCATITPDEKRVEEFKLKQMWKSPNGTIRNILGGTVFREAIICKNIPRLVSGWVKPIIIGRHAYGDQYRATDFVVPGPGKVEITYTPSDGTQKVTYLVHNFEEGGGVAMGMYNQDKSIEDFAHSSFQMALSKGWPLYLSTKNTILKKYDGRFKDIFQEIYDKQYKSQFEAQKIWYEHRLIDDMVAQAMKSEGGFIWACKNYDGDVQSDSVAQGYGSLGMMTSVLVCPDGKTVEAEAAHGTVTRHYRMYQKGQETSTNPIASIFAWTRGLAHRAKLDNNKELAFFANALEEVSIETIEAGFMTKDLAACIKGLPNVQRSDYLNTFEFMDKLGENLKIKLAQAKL

Sequence of Isocitrate dehydrogenase [NADP] cytoplasmic (Homo sapiens, UniProt O75874, R132H) (O75874 2-414 R132H limits assumed): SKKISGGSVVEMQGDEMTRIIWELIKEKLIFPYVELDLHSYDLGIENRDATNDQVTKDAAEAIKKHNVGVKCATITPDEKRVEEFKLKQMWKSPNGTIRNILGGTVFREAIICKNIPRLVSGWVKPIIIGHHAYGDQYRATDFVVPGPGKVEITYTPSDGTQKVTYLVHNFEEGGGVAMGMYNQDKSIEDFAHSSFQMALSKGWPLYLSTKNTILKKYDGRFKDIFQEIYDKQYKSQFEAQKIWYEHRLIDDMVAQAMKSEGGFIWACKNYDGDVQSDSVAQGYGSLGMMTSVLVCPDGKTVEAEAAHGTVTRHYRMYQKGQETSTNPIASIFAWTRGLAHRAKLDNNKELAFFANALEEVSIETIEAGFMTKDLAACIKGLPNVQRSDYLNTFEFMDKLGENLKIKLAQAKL
T1 sequence (O75874 2-414 R132C limits assumed): as the sequence (O75874 2-414 R132H limits assumed) above, with H131C counted along it

IC50 [1] [nM] | IC50 [2] [nM] | Compound | further results
47.8 | 44.5 | C[C@H](Nc1nccc(N2C(=O)OC[C@@H]2[C@H](C)F)n1)c1ncn2c1CCc1cc(F)ccc1-2 | –
42.7 | 16.3 | Cc1ccc2c(c1)CCc1c([C@H](C)Nc3nccc(N4C(=O)OC[C@@H]4[C@H](C)F)n3)ncn1-2 | –
2.12 | 23.6 | C[C@H](Nc1nc(Cl)cc(N2C(=O)OC[C@@H]2[C@H](C)F)n1)c1ncn2c1CCc1cc(C(F)(F)F)ccc1-2 | –
478 | 394 | C[C@H](Nc1nccc(N2C(=O)OC[C@@H]2[C@H](C)F)n1)c1ncn2c1COc1cc(C#N)ccc1-2 | –
– | – | N#Cc1ccnc(N2C(=O)CC[C@H]2C(=O)N(c2cncc(F)c2)[C@H](C(=O)NC2CC(F)(F)C2)c2ccccc2Cl)c1 [IVOSIDENIB] | Drug uptake [3]: Active; Drug uptake [4]: Active; clearance [5]: 9 mL/min/kg; Vd [6]: 1.5 L/kg; bioavailability ([7]; ICR): 80%; half-life [8]: 3.5 h; Drug uptake [9]: Active; AUC at 24 h [10]: 2.97 µM·h; half-life [11]: 2.5 h; Cmax [12]: 2260 nM; AUC at 24 h [13]: 11.2 µM·h
18.4 | 8 | C[C@H](Nc1nccc(N2C(=O)OC[C@@H]2[C@H](C)F)n1)c1ncn2c1CCc1ccc(C(F)(F)F)cc1-2 | –
33.8 | 9.7 | C[C@H](Nc1nccc(N2C(=O)OC3(COC3)[C@@H]2c2ccccc2)n1)c1ncn2c1CCc1cc(C(F)(F)F)ccc1-2 | –
44.3 | 43.5 | C[C@H](Nc1nccc(N2C(=O)OC[C@@H]2[C@H](C)F)n1)c1ncn2c1CCCc1cc(C(F)(F)F)ccc1-2 | –
19.2 | 17.3 | C[C@H](Nc1nccc(N2C(=O)OC[C@@H]2[C@H](C)F)n1)c1ncn2c1sc1cc(C(F)(F)F)ccc12 | –
61.9 | 154 | COc1ccc2c(c1)OCc1c([C@H](C)Nc3nccc(N4C(=O)OC[C@@H]4[C@H](C)F)n3)ncn1-2 | –
> 10000 | 5860 | C[C@H](Nc1nccc(N2CC3(CC3)OC2=O)n1)c1ncn2c1CCc1cc(C(F)(F)F)ccc1-2 | –
2.7 | 9.4 | C[C@H](Nc1nccc(N2C(=O)OC[C@@H]2[C@H](C)F)n1)c1ncn2c1COc1cc(C(F)(F)F)ccc1-2 | clearance [5]: 30 mL/min/kg; Vd [6]: 5.2 L/kg; F ([7]; 24 h): 152%; IC50 [14]: 12 nM; half-life [8]: 2.5 h; IC50 [15]: 2840 nM; AUC at 24 h [10]: 1.02 µM·h; half-life [11]: 2.1 h; Cmax [12]: 1120 nM; AUC at 24 h [13]: 8.46 µM·h
33.4 | 24.8 | C[C@H](Nc1nccc(N2C(=O)OC[C@@H]2[C@H](C)F)n1)c1ncn2c1COc1cc(C3CC3)ccc1-2 | –

Reference: ChEMBL document CHEMBL4406857, “Discovery of new small molecule inhibitors targeting isocitrate dehydrogenase 1 (IDH1) with blood-brain barrier penetration” (Eur J Med Chem, 2019)
